# bCat nuc transl – modulators of beta-catenin nuclear translocation, primary screen, imaging, HeLa cells, immunofluorescence, high-content. nuclear translocation activity, % at 5 µM. hit rate 0.3% among 190,000;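 active = nuclear translocation activity above 50% at 5 µM, with a well cell count of 50 or more; inconclusive = wells under 50 cells across six images, flagged as toxic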;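 also: per-cell ratio of nuclear to cytoplasmic median beta-catenin stain intensity; plate controls were DMSO negative control for no effect and GSK-3 inhibitor IX positive control for full effect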
#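 Test system: human HeLa cells, endogenous beta-catenin. Times: 24 h compound exposure, 37°C. Measured by: beta-catenin immunofluorescence imaging with DAPI.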
# MT stabilizer – microtubule stabilizers in HeLa cells, primary screen, imaging, high-content imaging | AID 2205, 2009 | % tubulin-high responders, % at 10 µM | hit rate 0.83% among 200,000 | HeLa tubulin immunostaining HCS, 24 h; share of cells brighter than vehicle mean+2SD;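 active = plate Z-score above 3 for both tubulin-high and condensed-nucleus cell shares, with cell loss under 80%, at 10 µM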;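 also: anti alpha tubulin signal scored within the nucleus-defined area of each cell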
# HSV augment – enhancers of HSV replication in host cells, fold increase, host cell viability. AID 1956, 2009. maximum fold increase. HSV replication augmentation in cells. hit rate 0.005% among 220,000; in the data active = maximum fold increase above about 1.5; inconclusive = no clear call, values can overlap the other calls; tested in PC3 cells
# Ins promoter up – insulin promoter activators in MIN6 cells, imaging, high-content screening, mouse beta cells | z-score at 5 µM | MIN6 insulin promoter-GFP reporter; active compounds read high | AID 1625, 2009 | hit rate 0.3% among 190,000;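 active = z-score above 3 at 5 µM with at least 500 cells counted in the well; inconclusive = wells under 500 cells, flagged as cytotoxic or low count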
# Furin inh – human furin inhibitors, primary screen, biochemical, fluorescence intensity. P09958. purified furin, fluorogenic substrate cleavage. inhibition, % at 20 µM or 30 µM. hit rate 0.061% among 220,000. AID 463115, 2010; in the data active = inhibition above about 25%
# Autophagy HCS – autophagy modulators in MEF cells, primary screen, imaging, high-content, MEF GFP-LC3; calls only at 10 µM (by protocol); hit rate 0.98% among 190,000; MEF GFP-LC3 puncta imaging; test concentration mostly 10 µM;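 active = percentage of spot-positive cells more than 3 SD above its plate mean, without a fluorescence outlier flag or 80% toxicity; inconclusive = no clear call, values can overlap the other calls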;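 also: spot-positive cell cutoff set from DMSO-treated cells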
# * hit, by the source's call; i = inactive; ? = inconclusive; . = no result shown; + = active, no number. This is a sample that favours compounds with a hit; in the whole collection about 1.9% have one here.
SMILES,bCat nuc transl,MT stabilizer,HSV augment,Ins promoter up,Furin inh,Autophagy HCS
CC(C)n1c(C(=O)OCC(=O)NCc2ccc3c(c2)OCO3)cc2occc21,-1.7,2.4,i,2.03,-17.0,i
CC(C)n1c(C(=O)OCC(=O)NCc2ccc3c(c2)OCO3)cc2sccc21,-1.3,41.6*,i,-1.02,-3.1,i
COC(=O)c1ccc(N=Cc2c(C(F)(F)F)[nH][nH]c2=O)cc1,-0.7,4.7,i,0.88,-20.4,i
COc1ccccc1N1C(=S)NC2CS(=O)(=O)CC21 (centres undefined),-1.3,.,i,0.57,-21.4,.
CCOc1ccc(-c2cc(C(=O)N3CCN(c4ccccn4)CC3)c3ccccc3n2)cc1,.,23.9*,i,0.21,-25.3,i
c1ccc(-c2nc(-c3nccc4ccccc34)oc2-c2ccccc2)cc1,0.0,.,i,-0.17,-16.1,.
COc1ccc(NC(=O)COC(=O)c2ccc(S(=O)(=O)N(C)c3ccccc3OC)cc2)c(OC)c1,0.1,18.1*,i,0.48,-18.4,i
COC(=O)c1ccc(Cn2nc(C)c(Cl)c2C)o1,0.6,3.8,i,1.04,29.4*,i
O=C(COc1ccccc1)NCc1ccccc1,.,1.8,.,0.8,-14.9,i
CCOC(=O)C1=C(c2ccccc2)O/C(=C(\C(=O)OC)C(F)(F)F)S1,4.8,1.8,i,.,7.4,i
Cc1cc(CN(C)C(=O)CC2C(=O)NCCN2Cc2c(F)cccc2Cl)on1 (centres undefined),-0.1,.,i,0.4,-12.6,.
CC(C)c1ccc(-n2c(-c3ccccc3)c[n+]3c2CCc2ccccc2-3)cc1,1.9,2.7,i,?,-17.4,+
Cc1ccccc1Cc1ccc(Cl)nn1,-1.7,3.2,i,0.14,-26.9,i
CN1C(=O)/C(=C/C=C2/CCCN2C)N(C)C1=S,2.0,2.9,i,0.64,-9.0,i
COc1cc(C(=S)N2CCN(c3cccc(Cl)c3)CC2)ccc1O,50.1*,24.3*,i,.,-26.1,i
COc1ccc(C2/C=C\CN(S(=O)(=O)c3cccc4cccnc34)CC(=O)N2Cc2ccc(F)cc2)cc1 (centres undefined),-1.4,.,i,7.49*,-23.5,.
Cc1ccc(-n2nnnc2SCn2nnc3ccccc3c2=O)cc1,4.7,1.8,i,.,-11.4,i
CC(C)n1cc(NC(=O)c2cc(-c3ccccc3)on2)cn1,.,28.3*,i,-0.19,-7.5,i
CCc1c(C(=O)Nc2ccncc2)csc1C,0.7,3.2,i,-4.62,-15.5,i
CC1CC(C)(C)NC(=S)N1CC(=O)N1CCN(Cc2ccc3c(c2)OCO3)CC1 (centres undefined),-0.9,2.1,i,-0.51,-27.2,i
Cc1c(C(=O)OCCOC(C)C)[nH]c2c1C(=O)CC(c1ccco1)C2 (centres undefined),118.1*,6.5,i,.,-20.1,i
CC(C)(C)C(=O)NC(=S)NNC(=O)c1ccc(-c2ccccc2)cc1,-3.4,5.0,i,-2.77,-17.7,i
CC(C)Cn1c(N)c(C(=O)CSc2nc3ccccc3c(=O)n2CCCN2CCOCC2)c(=O)n(C)c1=O,-1.0,2.9,i,-1.16,-18.4,+
CCn1c2ccccc2c2nnc(SCC(=O)Nc3cc(C)on3)nc21,1.6,3.3,i,3.98*,-11.0,i
CC(Sc1ccccc1)C(=O)NN=C1CCCCCC1 (centres undefined),-0.1,3.1,i,8.07*,-18.1,i
COc1cccc(-c2nc(Oc3cc(C)cc(C)c3)c3ccccc3n2)c1O,-0.5,5.7,i,0.1,-9.4,+
COc1ccc(NC(=O)c2cccnc2)c([N+](=O)[O-])c1,2.9,21.7*,i,0.37,-19.1,i
CCCCSc1nc2c(cnn2-c2ccc(C)c(C)c2)c(=O)[nH]1,.,5.4,i,0.38,-1.7,+
CCCC(=O)Nc1sc(C(=O)Nc2cccc(N)c2)c(C)c1C(=O)OC,-0.6,0.7,i,-0.41,-28.1,i

# High-throughput results as filed in PubChem BioAssay.
